Laboratory results taken from ChEMBL document CHEMBL1122553, “Tetrahydropyrrolo[1,2-a]quinoxalines and tetrahydropyrrolo[1,2-a]pyrido[3,2-a]pyrazines: vascular smooth muscle relaxants and antihypertensive agents” (1984).

Legend:
Oryctolagus cuniculus = organism: Oryctolagus cuniculus; experiment: The vascular smooth muscle relaxant activity was expressed as percent relaxation of the developed isometric tension in potassium depolarized rabbit aortic smooth muscle; format: functional, Aorta
Procedure, shortened: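 Transverse thoracic aorta strips from female New Zealand albino rabbits in Krebs solution (95% O2/5% CO2, 37 °C), held at 4 g isometric tension and equilibrated 90 min. Strips were primed with high-K+ (100 mM) solution plus 2.5 mM CaCl2, rinsed, then recontracted. After 20 min of sustained contraction, drug was added at 10⁻⁵ M final. Tension 20 min later was compared with pre-drug tension and given as % relaxation.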

Rattus norvegicus = experiment: Antihypertensive activity expressed as maximal change in systolic blood pressure (SBP) from pretreatment levels at either 1.5 or 4 hr after dosing; format: functional, Artery
Procedure, shortened: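 Male spontaneously hypertensive rats (Okamoto-Aoki, ~300-400 g), fasted at least 16 h, given a single oral 50 mg/kg dose by stomach tube; groups of four, with vehicle-only controls. Systolic pressure taken indirectly by tail plethysmography after 10 min warming at 38 °C, before dosing and at 1.5 and 4 h after. Reported as X ± SE.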

| Structure (SMILES) | Vascular relaxation (Oryctolagus cuniculus) [%] | Max SBP (Rattus norvegicus) [mmHg] |
| --- | --- | --- |
| COc1cccc(OC)c1CN1CC2CCCN2c2ccccc21 (centres undefined) | 13 | -5 |
| COc1cccc(OC)c1CN1C(=O)C2CCCN2c2ccccc21 (centres undefined) | 30 | -19 |
| COc1cccc(OC)c1CN1CC2CCCN2c2ncccc21 (centres undefined) | 54 | -6 |
| c1ccc2c(c1)NCC1CCCN21 (centres undefined) | 0 | -17 |
| O=C1C2CCCN2c2ccccc2N1Cc1ccccc1 (centres undefined) | – | -4 |
| O=C1C2CCCN2c2ncccc2N1Cc1ccccc1 (centres undefined) | 0 | -39 |
| CN(C)CCN1C(=O)C2CCCN2c2ncccc21 (centres undefined) | 0 | -22 |
| COc1cccc(OC)c1C(=O)N1CC2CCCN2c2ccccc21 (centres undefined) | 6 | -13 |
| O=C1Nc2ccccc2N2CCCC12 (centres undefined) | 0 | -26 |
| O=C1C2CCCN2c2ncccc2N1Cc1ccncc1 (centres undefined) | 0 | -38 |
| COc1cccc(OC)c1CN1C(=O)C2CCCN2c2ncccc21 (centres undefined) | 5 | -18 |
| O=C1C2CCCN2c2ccccc2N1Cc1ccncc1 (centres undefined) | – | -2 |
| COC(=O)C1=C(C)NC(C)=C(C(=O)OC)C1c1ccccc1[N+](=O)[O-] [NIFEDIPINE] | 75 | -68 |
